# Calls of active or inactive are those of the source. The rule behind the calls is not given here.
# Assays:
# [1] = tested on: MCF7; test: Antiproliferative activity against human MCF7 cells assessed as cell growth inhibition incubated for 48 hr by MTT assay; conditions: MCF7, 48 h
# [2] = tested on: A549; test: Antiproliferative activity against human A549 cells assessed as cell growth inhibition incubated for 48 hr by MTT assay; conditions: A549, 48 h
# [3] = tested on: MDA-MB-231; test: Antiproliferative activity against human MDA-MB-231 cells assessed as cell growth inhibition incubated for 48 hr by MTT assay; assay type: functional, cell-based
# Procedure, shortened: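 MTT titration: cells seeded 1×10^4/well for 24 h, then treated 48 h at 37 °C, 5% CO2 with 2.5, 5, 10, 20 μM. MTT 0.5 mg ml⁻¹ for 2 h, formazan in DMSO read at 570 nm; viability relative to 0.1% DMSO control. IC50 is the mean of three replicate experiments ± SD.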
# [4] = tested on: MCF7; test: Antiproliferative activity against human MCF7 cells assessed as cell growth inhibition at 10 uM incubated for 48 hr by MTT assay; assay type: functional
# Procedure, shortened: (§1)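 Cells in RPMI with 10% FBS, 1% pen/strep at 37 °C, 5% CO2. […] MTT 0.5 mg ml⁻¹ for 2 h, formazan dissolved in DMSO, A570; viability = OD treated/OD control × 100. Triplicate.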
# [5] = tested on: A549; test: Antiproliferative activity against human A549 cells assessed as cell growth inhibition at 10 uM incubated for 48 hr by MTT assay; assay type: functional; procedure, shortened: as §1
# [6] = tested on: MDA-MB-231; test: Antiproliferative activity against human MDA-MB-231 cells assessed as cell growth inhibition at 10 uM incubated for 48 hr by MTT assay; assay type: functional; procedure, shortened: as §1
# [7] = Antiproliferative activity against human F180 cells assessed as cell growth inhibition at 10 uM incubated for 48 hr by MTT assay; assay type: toxicity, cell-based; conditions: f180, 48 h; procedure, shortened: as §1
# [8] = biological target: T1, Tubulin (Homo sapiens) (UniProt P68371+Q9H4B7+P0DPH7+P68366+Q13509+Q71U36+P04350+Q3ZCM7+P07437+P68363+Q9BQE3+Q6PEY2+Q13885+Q9BVA1+Q9BUF5); test: Inhibition of tubulin polymerization in human A549 cells assessed as inhibition of microtubule spindle formation with irregular morphology at 9 uM incubated for 24 hrs by immunofluorescence assay; assay type: cell-based
# Procedure, shortened: (§2)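 Fixed in 3.7% paraformaldehyde, permeabilised with 0.1% Triton X-100, blocked with 1% BSA 1 h, anti-β-tubulin mouse mAb overnight at 4 °C, Alexa Fluor 488 secondary, DAPI; fluorescence microscopy.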
# [9] = biological target: T2, Tubulin (Sus scrofa) (UniProt P02554+P02550); test: Inhibition of porcine Tubulin polymerization assessed as increase in AUC by measuring fluorescence at 15 uM incubated for 1 hr by fluorescence microscopy; assay type: protein assay
# [10] = biological target: Tubulin; test: Inhibition of tubulin polymerization in human MCF7 cells by ELISA; assay type: cell-based
# [11] = biological target: T1, Tubulin (Homo sapiens); test: Inhibition of tubulin polymerization in human A549 cells assessed as inhibition of microtubule spindle formation with irregular morphology at 13 uM incubated for 24 hrs by immunofluorescence assay; assay type: cell-based; procedure, shortened: as §2
# [12] = biological target: T2, Tubulin (Sus scrofa); test: Inhibition of porcine Tubulin polymerization assessed as decrease in AUC by measuring fluorescence at 15 uM incubated for 1 hr by fluorescence microscopy; assay type: protein assay
# Procedure, shortened: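 Porcine tubulin at 2 mg ml⁻¹ in 80 mM PIPES, 2 mM MgCl₂, 0.5 mM EGTA pH 6.9, with 10 μM fluorescent reporter, 1 mM GTP and 15% glycerol, in a pre-warmed plate. […] Fluorescence (ex 360, em 450 nm) read once per min for 60 min at 37 °C. Area under the curve scored against the untreated control, taken as 100%.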
# [13] = tested on: MCF7; test: Cell cycle arrest in human MCF7 assessed as accumulation at pre G phase at 6 uM incubated for 24 hrs by propidium iodide staining flow cytometry; assay type: functional
# Procedure, shortened: (§3)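 MCF-7 cells exposed to 6 μM for 24 h, DMSO vehicle control. Cells harvested, fixed in 70% ethanol on ice 15 min, then stained 1 h at room temperature with PI solution containing 0.1 mg mL⁻¹ RNaseA and 0.05% Triton X-100. DNA content read by flow cytometry; percentage of cells in each phase.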
# [14] = tested on: MCF7; test: Cell cycle arrest in human MCF7 assessed as accumulation at G1 phase at 6 uM incubated for 24 hrs by propidium iodide staining flow cytometry; assay type: functional; procedure, shortened: as §3
# [15] = tested on: MCF7; test: Cell cycle arrest in human MCF7 assessed as accumulation at G2/M phase at 6 uM incubated for 24 hrs by propidium iodide staining flow cytometry; assay type: functional; procedure, shortened: as §3
# [16] = tested on: MCF7; test: Cell cycle arrest in human MCF7 assessed as accumulation at S phase at 6 uM incubated for 24 hrs by propidium iodide staining flow cytometry; assay type: functional; procedure, shortened: as §3
# [17] = tested on: MCF7; test: Induction of apoptosis in human MCF7 cells assessed as early apoptotic cells at 6 uM incubated for 24 hrs by Annexin V-FITC/propidium iodide staining based flow cytometry (reference value: 0.55 %); assay type: functional
# [18] = tested on: MCF7; test: Induction of apoptosis in human MCF7 cells assessed as late apoptotic cells at 6 uM incubated for 24 hrs by Annexin V-FITC/propidium iodide staining based flow cytometry (reference value: 0.17 %); assay type: functional
# [19] = tested on: MCF7; test: Induction of apoptosis in human MCF7 cells assessed as necrotic cells at 6 uM incubated for 24 hrs by Annexin V-FITC/propidium iodide staining based flow cytometry (reference value: 0.76 %); assay type: functional
# [20] = tested on: MCF7; test: Induction of apoptosis in human MCF7 cells assessed as Caspase-9 level at 6 uM incubated for 24 hrs by ELISA; assay type: functional
# Procedure, shortened: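 MCF-7 cells incubated with or without 6 μM for 24 h, washed in PBS, lysed; caspase-9 in lysates quantified by ELISA kit (ng ml⁻¹). Mean of three replicates ± SD.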
# [21] = tested on: MCF7; test: Induction of apoptosis in human MCF7 cells assessed as Bcl-2 level at 6 uM incubated for 24 hrs by ELISA; assay type: functional
# Procedure, shortened: (§4)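 MCF-7 in RPMI1640 with 10% FBS, exposed to 6 μM for 24 h, lysed in cell extraction buffer, lysate diluted in standard diluent; Bax (pg ml⁻¹) and Bcl2 (ng ml⁻¹) measured by ELISA. Mean of three replicates ± SD.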
# [22] = tested on: MCF7; test: Induction of apoptosis in human MCF7 cells assessed as Bax level at 6 uM incubated for 24 hrs by ELISA; assay type: functional; procedure, shortened: as §4
# [23] = Homo sapiens, MDA-MB-231, 48 h, read-out: IC50
# T2 sequence (P02550 whole entry, looked up): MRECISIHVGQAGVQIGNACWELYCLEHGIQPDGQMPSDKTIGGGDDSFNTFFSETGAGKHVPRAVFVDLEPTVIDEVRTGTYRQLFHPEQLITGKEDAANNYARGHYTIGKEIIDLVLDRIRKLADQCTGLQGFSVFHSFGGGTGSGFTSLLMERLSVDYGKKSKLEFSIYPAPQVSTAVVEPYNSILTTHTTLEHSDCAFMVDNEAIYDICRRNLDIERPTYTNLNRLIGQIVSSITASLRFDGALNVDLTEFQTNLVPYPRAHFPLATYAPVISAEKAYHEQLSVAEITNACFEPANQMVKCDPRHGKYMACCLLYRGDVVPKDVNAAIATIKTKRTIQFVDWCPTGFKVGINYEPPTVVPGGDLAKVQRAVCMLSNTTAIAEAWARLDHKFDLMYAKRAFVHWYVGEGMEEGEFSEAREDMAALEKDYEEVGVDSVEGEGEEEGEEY
# T2 sequence (P02554 whole entry, looked up): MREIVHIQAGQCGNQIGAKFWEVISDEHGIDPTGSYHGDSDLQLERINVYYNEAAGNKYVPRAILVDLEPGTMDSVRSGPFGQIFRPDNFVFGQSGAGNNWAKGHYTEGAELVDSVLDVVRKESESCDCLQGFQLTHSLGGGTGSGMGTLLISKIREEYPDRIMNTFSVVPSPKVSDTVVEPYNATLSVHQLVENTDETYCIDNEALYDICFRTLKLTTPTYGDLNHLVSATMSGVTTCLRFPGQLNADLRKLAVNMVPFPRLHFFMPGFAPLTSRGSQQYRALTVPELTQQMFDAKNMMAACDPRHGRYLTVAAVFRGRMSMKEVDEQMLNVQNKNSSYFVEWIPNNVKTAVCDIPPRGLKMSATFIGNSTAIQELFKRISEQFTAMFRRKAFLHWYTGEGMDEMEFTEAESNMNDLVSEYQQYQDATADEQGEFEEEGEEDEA
Structure (SMILES),IC50 [1] [µM],IC50 [2] [µM],"IC50 [3, 23] [µM]",inhibition [9],IC50 [10] [µM],inhibition at 10 µM [4] [%],inhibition at 10 µM [5] [%],inhibition at 10 µM [6] [%],Activity [7],also measured
CCOc1ccc(C2C3=C(CCCC3=O)Nc3c2c(C)nn3-c2nc(C)cc(C)n2)cc1OC (stereo not given),23.2,> 20,> 23,–,–,40,40,40,Toxic,–
COc1ccc(C2CC(O)=Nc3c2ncn3-c2cccc(C(F)(F)F)c2)cc1O (stereo not given),–,–,–,–,–,50,40,60,Toxic,inhibition [12]: Active; Activity [13]: 1.48%; Activity [14]: 53.91%; Activity [15]: 3.38%; Activity [16]: 42.71%; Activity [17]: 5.96%; Activity [18]: 14.29%; Activity [19]: 7.11%; Activity [20]: 13.7 ng/mL; Activity [21]: 2.1 ng/mL; Activity [22]: 207.6 pg/mL

# Continued, in another order:
IC50 [1] [µM],IC50 [2] [µM],"IC50 [3, 23] [µM]",inhibition [9],IC50 [10] [µM],Structure (SMILES),inhibition at 10 µM [4] [%],inhibition at 10 µM [5] [%],inhibition at 10 µM [6] [%],Activity [7],also measured
11,9.4,19.5,Active,12.8,COc1ccc(C(=O)c2cn(CC(=O)Nc3ccc(F)cc3)c3cc(OC)c(OC)cc3c2=O)cc1,50,50,50,Toxic,inhibition [8]: Active
0.0061,0.015,0.0193,–,–,CC(=O)O[C@H]1C(=O)[C@@]2(C)[C@H]([C@H](OC(=O)c3ccccc3)[C@]3(O)C[C@H](OC(=O)[C@H](O)[C@@H](NC(=O)c4ccccc4)c4ccccc4)C(C)=C1C3(C)C)[C@]1(OC(C)=O)CO[C@@H]1C[C@@H]2O [PACLITAXEL],–,–,–,–,–
12,13.2,–,Active,13.1,COc1cc2c(=O)c(C(=O)c3ccc(F)cc3)cn(CC(=O)Nc3ccc(F)c(F)c3)c2cc1OC,50,20,80,Toxic,IC50 ([3]; time 48 hrs): 14.1 µM; inhibition [11]: Active

# — ChEMBL document CHEMBL5108041, “Identification and validation of novel microtubule suppressors with an imidazopyridine scaffold through structure-based virtual screening and docking” (RSC Med Chem, 2022)
